According to ChEMBL document CHEMBL3421573, “Synthesis of new ent-labdane diterpene derivatives from andrographolide and evaluation on cytotoxic activities” (Bioorg Med Chem Lett, 2015):

How the values were obtained:
Format in all cases: functional, cell-based
[1] = Cytotoxicity against human NTUB1 cells after 48 hrs by MTT assay; conditions: NTUB1, 48 h
Procedure, shortened: (§1)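 Samples dissolved in DMSO (0.1%); cis-platin included as positive control. IC50 taken as the drug concentration giving 50% growth inhibition, in µM.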

MCF7 = assay: Cytotoxicity against human MCF7 cells after 48 hrs by MTT assay; procedure, shortened: as §1
[2] = Cytotoxicity against human NP14 cells after 48 hrs by MTT assay; conditions: NP14, 48 h; procedure, shortened: as §1
MDA-MB-231 = assay: Cytotoxicity against human MDA-MB-231 cells after 48 hrs by MTT assay; procedure, shortened: as §1
[3] = Homo sapiens, MCF7, 48 h, read-out: IC50
[4] = Homo sapiens, MDA-MB-231, 48 h, read-out: IC50

`C=C1CC[C@@H]2[C@](C)(COC(=O)C(Cl)Cl)[C@H](OC(=O)C(Cl)Cl)CC[C@@]2(C)[C@@H]1CCc1ccoc1` gave an IC50 [1] of 11.2 µM, an IC50 (MCF7; [3]) of 22.9 µM and an IC50 [2] of 4.42 µM. For the same molecule, the IC50 (MDA-MB-231; [4]) was 2.64 µM.
Work on `C=C1CC[C@@H]2[C@](C)(COC(=O)c3ccc([N+](=O)[O-])cc3)[C@H](OC(=O)c3ccc([N+](=O)[O-])cc3)CC[C@@]2(C)[C@@H]1CCc1ccoc1` yielded an IC50 [1] of over 100 µM, an IC50 (MCF7; [3]) of over 100 µM and an IC50 [2] of over 100 µM. The IC50 (MDA-MB-231; [4]) was over 100 µM.
`C=C1CC[C@@H]2[C@](C)(COC(=O)c3ccc(OC)cc3)[C@H](O)CC[C@@]2(C)[C@@H]1CCc1ccoc1` showed an IC50 [1] of 26.3 µM, an IC50 (MCF7; [3]) of 25.2 µM and an IC50 [2] of 40.4 µM. For the same molecule, the IC50 (MDA-MB-231; [4]) was 28.6 µM.
With `C=C1CC[C@@H]2[C@](C)(CO)[C@H](O)CC[C@@]2(C)[C@@H]1CC(O)C1=CCOC1=O` (some centres undefined) the IC50 [1] was 14.9 µM, the IC50 (MCF7; [3]) was 78 µM and the IC50 [2] was 49.4 µM. The IC50 (MDA-MB-231; [4]) was 27.6 µM.
`C=C1CC[C@@H]2[C@](C)(CO)[C@H](O)CC[C@@]2(C)[C@@H]1CC(O)c1ccoc1` (some centres undefined) gave an IC50 [1] of over 100 µM, an IC50 (MCF7; [3]) of over 100 µM and an IC50 [2] of over 100 µM. For the same molecule, the IC50 (MDA-MB-231; [4]) was over 100 µM.
In the case of `C=C1CC[C@@H]2[C@](C)(CO)[C@H](O)CC[C@@]2(C)[C@@H]1CCc1ccoc1`, the IC50 [1] is reported as 39.8 µM, the IC50 (MCF7; [3]) is reported as 79.5 µM and the IC50 [2] is reported as 53.3 µM. It also gave an IC50 (MDA-MB-231; [4]) of over 100 µM.
In the case of `C=C1CC[C@H]2[C@@](C)(CCC(=O)[C@@]2(C)CO)[C@@H]1CCc1ccoc1`, the IC50 [1] is reported as 63.1 µM, the IC50 (MCF7; [3]) is reported as 87.3 µM and the IC50 [2] is reported as 43.2 µM. The IC50 (MDA-MB-231; [4]) was 71.2 µM.
In the case of `C=C1CC[C@@H]2[C@](C)(COC(=O)CC)[C@H](OC(=O)CC)CC[C@@]2(C)[C@@H]1CCc1ccoc1`, the IC50 [1] is reported as 42.9 µM, the IC50 (MCF7; [3]) is reported as over 100 µM and the IC50 [2] is reported as 94.2 µM. For the same molecule, the IC50 (MDA-MB-231; [4]) was 40.4 µM.
`C=C1CC[C@@H]2[C@](C)(COC(=O)COc3ccccc3)[C@H](O)CC[C@@]2(C)[C@@H]1CCc1ccoc1` showed an IC50 [1] of over 100 µM, an IC50 (MCF7; [3]) of 36.8 µM and an IC50 [2] of 18.6 µM. For the same molecule, the IC50 (MDA-MB-231; [4]) was 35 µM.
For `C=C1CC[C@@H]2[C@](C)(CO)[C@H](O)CC[C@@]2(C)[C@@H]1CCC1=CCOC1=O` [DEOXYANDROGRAPHOLIDE], the IC50 [1] was over 100 µM, the IC50 (MCF7; mcf7) was “Not Active” and the IC50 [2] was over 100 µM. The IC50 (MDA-MB-231; mda-mb-231) was “Not Active”.
For `C[C@]1(CO)[C@H]2CCC(=O)[C@@H](CCc3ccoc3)[C@]2(C)CC[C@H]1O`, the IC50 [1] was over 100 µM, the IC50 (MCF7; [3]) was over 100 µM and the IC50 [2] was over 100 µM. It also gave an IC50 (MDA-MB-231; [4]) of 56.3 µM.
For `C=C1[C@H](O)C[C@@H]2[C@](C)(COC(=O)CC)[C@H](OC(=O)CC)CC[C@@]2(C)[C@@H]1CCc1ccoc1`, the IC50 [1] was 29.6 µM, the IC50 (MCF7; [3]) was 44 µM and the IC50 [2] was 27.7 µM. The IC50 (MDA-MB-231; [4]) was 40.9 µM.
For `C=C1CC[C@@H]2[C@](C)(COC(c3ccccc3)(c3ccccc3)c3ccccc3)[C@H](OC(C)=O)CC[C@@]2(C)[C@@H]1CC(OC(C)=O)C1=CCOC1=O` (some centres undefined), the IC50 [1] was 8.45 µM, the IC50 (MCF7; [3]) was 6.41 µM and the IC50 [2] was 14.3 µM. The IC50 (MDA-MB-231; [4]) was 6.37 µM.
In the case of `C=C1CC[C@@H]2[C@](C)(CO)[C@H](O)CC[C@@]2(C)[C@@H]1C/C=C1/C(=O)OC[C@H]1O` [ANDROGRAPHOLIDE], the IC50 [1] is reported as 32.5 µM, the IC50 (MCF7; [3]) is reported as 30.8 µM and the IC50 [2] is reported as 21.2 µM. It also gave an IC50 (MDA-MB-231; [4]) of 16.6 µM.
In the case of `C=C1CC[C@@H]2[C@](C)(COC(=O)CC)[C@H](OC(=O)CC)CC[C@@]2(C)[C@@H]1CC(OC(=O)CC)c1ccoc1` (some centres undefined), the IC50 [1] is reported as 89.7 µM, the IC50 (MCF7; [3]) is reported as over 100 µM and the IC50 [2] is reported as 43.1 µM. The IC50 (MDA-MB-231; [4]) was over 100 µM.
Molecule `C=C1CC[C@@H]2[C@](C)(COC(=O)c3ccc([N+](=O)[O-])cc3)[C@H](O)CC[C@@]2(C)[C@@H]1CCc1ccoc1` has an IC50 [1] of 23.8 µM, an IC50 (MCF7; [3]) of 62.1 µM and an IC50 [2] of 80.9 µM. For the same molecule, the IC50 (MDA-MB-231; [4]) was 37.5 µM.
